Test results: the M2OR odorant receptor database

What follows are compounds tested against T1, OR13D1 (Homo sapiens) (UniProt Q8NGV5). Conditions: stereoisomer not certain.
T1 sequence (whole entry): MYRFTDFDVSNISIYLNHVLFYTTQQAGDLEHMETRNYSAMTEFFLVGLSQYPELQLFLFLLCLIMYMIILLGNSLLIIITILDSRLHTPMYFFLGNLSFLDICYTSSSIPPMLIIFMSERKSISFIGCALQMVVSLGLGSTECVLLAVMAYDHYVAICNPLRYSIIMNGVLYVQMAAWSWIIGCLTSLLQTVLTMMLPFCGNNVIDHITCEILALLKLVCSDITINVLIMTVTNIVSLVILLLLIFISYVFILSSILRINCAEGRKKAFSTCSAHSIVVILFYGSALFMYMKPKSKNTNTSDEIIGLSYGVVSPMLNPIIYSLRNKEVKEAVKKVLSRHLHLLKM
Method in brief: (§1)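 Each entry records the cell line, G-protein, co-transfected protein and tags used. Methods varied with the source, often transient luciferase assays in mammalian cell lines. A receptor–molecule pair is called responsive (active) if the original authors judged its signal statistically different from baseline and non-responsive (inactive) otherwise.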

Odorant receptor agonist call, inactive:
CC1CCCCCCCCCCCCC(=O)C1 (stereo not given)
CCCC(S)CCOC(C)=O (stereo not given)
CC1=C(O)C(=O)C(C)O1 (stereo not given)
CCC1OC(=O)C(O)=C1C (stereo not given)
CC(=O)c1c(C)c([N+](=O)[O-])c(C(C)(C)C)c([N+](=O)[O-])c1C
CCC(S)C(C)CO (stereo not given)
CCCCC(S)C(C)CO (stereo not given)
Cc1cnc(C)c(C)n1
CC1=C(O)C(=O)OC1C (stereo not given)
CC1=NC(C)C(C)S1 (stereo not given)
CCCCCC(=O)C(C)C(C)=O (stereo not given)
CCCCCCC=CCCC=O
CC(CO)CS (stereo not given)
CCCCCC(S)C(C)CO (stereo not given)
CCC1OC(C)=C(O)C1=O (stereo not given)

Each compound was assayed against T2, OR13F1 (Homo sapiens) (UniProt Q8NGS4). Conditions: stereoisomer not certain.
T2 sequence (whole entry): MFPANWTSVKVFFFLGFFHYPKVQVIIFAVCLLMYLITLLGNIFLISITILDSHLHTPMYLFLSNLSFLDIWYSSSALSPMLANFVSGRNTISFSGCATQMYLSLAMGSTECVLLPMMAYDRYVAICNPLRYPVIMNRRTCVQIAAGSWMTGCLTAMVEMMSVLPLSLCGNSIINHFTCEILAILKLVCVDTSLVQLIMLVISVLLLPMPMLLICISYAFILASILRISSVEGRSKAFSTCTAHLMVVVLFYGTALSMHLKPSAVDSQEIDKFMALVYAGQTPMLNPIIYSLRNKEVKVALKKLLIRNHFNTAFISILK
Method in brief: as §1

Odorant receptor agonist call, inactive:
CC1CCCCCCCCCCCCC(=O)C1 (stereo not given)
CCCC(S)CCOC(C)=O (stereo not given)
CC1=C(O)C(=O)C(C)O1 (stereo not given)
CCC1OC(=O)C(O)=C1C (stereo not given)
CC(=O)c1c(C)c([N+](=O)[O-])c(C(C)(C)C)c([N+](=O)[O-])c1C
CCC(S)C(C)CO (stereo not given)
CCCCC(S)C(C)CO (stereo not given)
Cc1cnc(C)c(C)n1
CC1=C(O)C(=O)OC1C (stereo not given)
CC1=NC(C)C(C)S1 (stereo not given)
CCCCCC(=O)C(C)C(C)=O (stereo not given)
CCCCCCC=CCCC=O
CC(CO)CS (stereo not given)
CCCCCC(S)C(C)CO (stereo not given)
CCC1OC(C)=C(O)C1=O (stereo not given)

The compounds below were run against T3, OR13G1 (Homo sapiens) (UniProt Q8NGZ3). Conditions: stereoisomer not certain.
T3 sequence (whole entry): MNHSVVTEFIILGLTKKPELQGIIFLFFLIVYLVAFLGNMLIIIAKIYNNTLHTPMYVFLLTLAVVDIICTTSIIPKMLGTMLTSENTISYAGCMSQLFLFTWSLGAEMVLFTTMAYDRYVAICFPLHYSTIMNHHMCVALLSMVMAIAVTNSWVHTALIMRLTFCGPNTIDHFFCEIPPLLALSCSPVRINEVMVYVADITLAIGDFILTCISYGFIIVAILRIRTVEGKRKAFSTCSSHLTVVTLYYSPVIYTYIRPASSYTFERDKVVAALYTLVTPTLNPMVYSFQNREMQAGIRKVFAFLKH
Method in brief: as §1

Odorant receptor agonist call, inactive:
CC1CCCCCCCCCCCCC(=O)C1 (stereo not given)
CCCC(S)CCOC(C)=O (stereo not given)
CC1=C(O)C(=O)C(C)O1 (stereo not given)
CCC1OC(=O)C(O)=C1C (stereo not given)
CC(=O)c1c(C)c([N+](=O)[O-])c(C(C)(C)C)c([N+](=O)[O-])c1C
CCC(S)C(C)CO (stereo not given)
CCCCC(S)C(C)CO (stereo not given)
Cc1cnc(C)c(C)n1
CC1=C(O)C(=O)OC1C (stereo not given)
CC1=NC(C)C(C)S1 (stereo not given)
CCCCCC(=O)C(C)C(C)=O (stereo not given)
CCCCCCC=CCCC=O
CC(CO)CS (stereo not given)
CCCCCC(S)C(C)CO (stereo not given)
CCC1OC(C)=C(O)C1=O (stereo not given)
